# mABHD4 FP: ABHD4 inhibitors, primary screen, biochemical, fluorescence polarization, mouse | (Lyso)-N-acylphosphatidylethanolamine lipase (Mus musculus), Q8VD66 | purified mABHD4, FP-Rh probe fluorescence polarization | inhibition, % at 8.92 µM | 370,000 compounds, 0.54% hits;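 active = inhibition exceeding the mean over every tested compound plus 3 SD, cut at about 30% in these data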
# Target sequence (Q8VD66 whole entry, looked up): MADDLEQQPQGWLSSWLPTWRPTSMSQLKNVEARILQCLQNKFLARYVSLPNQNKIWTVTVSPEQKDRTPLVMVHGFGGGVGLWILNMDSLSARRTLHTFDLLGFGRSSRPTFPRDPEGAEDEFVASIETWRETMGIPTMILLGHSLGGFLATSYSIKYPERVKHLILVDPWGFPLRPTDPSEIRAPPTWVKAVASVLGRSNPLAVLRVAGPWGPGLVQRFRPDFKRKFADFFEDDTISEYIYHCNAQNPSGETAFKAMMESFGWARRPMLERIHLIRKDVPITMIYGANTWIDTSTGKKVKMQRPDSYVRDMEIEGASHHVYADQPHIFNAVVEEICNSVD
#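 Material: mouse ABHD4 enzyme, wild type; Benchmarks: S159A mutant high control, sample median low control; Buffer or medium: HEPES pH 7.0, NaCl, Pluronic buffer; Signal: fluorescence polarization; Read-out: percent inhibition of probe binding, normalized to plate controls; Timing: pre-incubation 45 min, probe exposure 60 min, at 25 °C; Dosing: 8.92 µM, single dose.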
# HTRA1 inhibitor: HTRA1 serine protease inhibitors, primary screen, biochemical, fluorescence polarization, HTS. 340,000 compounds, 0.5% hits. AID 504803, 2011. Q92743. inhibition, % at 5.96 µM. recombinant HTRA1, FP-rhodamine activity-based probe; in the data active = inhibition above about 36%
# PRMT1 inh: PRMT1 methyltransferase inhibitors, primary screen, biochemical, fluorescence polarization; Protein arginine N-methyltransferase 1 (Homo sapiens), Q99873; recombinant PRMT1, activity-based probe fluorescence polarization; inhibition, % at 2.79 µM; 370,000 compounds, 1.3% hits;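 active = inhibition above about 21% made by adding two undisclosed values, limit read from the data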
# TCR-CD3 inh: inhibitors of human TCR-CD3 interaction, primary screen, biochemical, fluorescence, TAMRA-labeled TCR probe | T-cell receptor (TCR) | inhibition, % at 9.4 µM | 360,000 compounds, 0.37% hits | AID 651800, 2012; in the data active = inhibition above about 19%;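 note: recombinant mutant TCR 2C K166C tagged with TAMRA read by polarization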
# SIAE inh: human SIAE inhibitors, primary screen, biochemical, fluorescence polarization, FP-Rh probe, 1536-well HTS; inhibition, % at 9.66 µM; SIAE FP-Rh probe binding; Sialate O-acetylesterase (Homo sapiens), Q9HAT2; 370,000 compounds, 0.69% hits; AID 1053197, 2014;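 active = inhibition above a cutoff: mean of compounds within the control limits plus 3 SD of those, cut at about 17% in these data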
# PRMT1 inh conf: PRMT1 methyltransferase inhibitors, confirmation, biochemical, fluorescence polarization, triplicate | shares compounds with PRMT1 inh | 3,300 compounds, 42% hits | inhibition, % at 2.79 µM | recombinant His-PRMT1, activity-based probe fluorescence polarization;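 active = mean inhibition across replicates above the hit cutoff derived for the earlier primary screen, cut at about 22% in these data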
# A number is an active result; - = inactive; . = no result shown. Hits are enriched below; roughly 2.5% of the tested compounds scored in any of these assays.
SMILES,mABHD4 FP,HTRA1 inhibitor,PRMT1 inh,TCR-CD3 inh,SIAE inh,PRMT1 inh conf
CC12CCC(C(=O)NCc3ccc4c(c3)OCO4)(C(=O)C1=O)C2(C)C (stereo unspecified),-,-,-,-,-,.
CCOc1ccc(-n2ccnc(SCC(=O)Nc3cccc(OC)c3)c2=O)cc1,-,-,39,-,-,42
COc1ccc(NS(=O)(=O)c2ccc(N3CCCC3)c(NC(=S)Nc3ccc(SC(F)F)cc3)c2)cc1,-,-,29,-,-,-
CCc1ccccc1-c1cc(C(=O)OC)c2n(c1=O)CCC2,-,.,-,.,-,.
CC1Cc2cc(S(=O)(=O)NCc3ccccc3)ccc2N1C(=O)C1CCC1 (stereo unspecified),-,-,-,-,-,.
Nc1ccn(Cc2ccc(F)cc2)n1,-,-,-,-,-,.
Cc1cc(C)cc(-n2c(SCC(=O)NCc3ccc4c(c3)OCO4)nc3ccccc3c2=O)c1,-,-,-,-,-,.
CCCN1CCC(NC(=O)Nc2ccc([N+](=O)[O-])cc2)CC1,-,-,-,-,-,.
CN(C)c1ccc(N2C(=O)CC(Sc3ccccc3C(=O)O)C2=O)cc1 (stereo unspecified),-,-,82,-,-,43
CSc1cnn(Cc2ccccc2)c(=O)c1SCc1ccccc1,-,-,74.3,-,-,-
Cc1c([N+](=O)[O-])c(C(=O)N2CCCC2)nn1C,-,-,-,-,-,.
O=C(CSc1nnc(-c2cccs2)n1C1CC1)NC1CCS(=O)(=O)C1 (stereo unspecified),-,-,-,-,-,.
Cc1ccc(-c2nc(N)sc2CC(=O)OCC(=O)N2C(C)CCCC2C)cc1 (stereo unspecified),-,-,49,-,-,-
Cc1ccc(-c2ccccc2)n1-c1cccc(C(=O)O)c1,-,-,62,-,-,-
CCOc1ccc(N2C(=O)CC(NC3CCN(C(=O)c4ccc(F)cc4)CC3)C2=O)cc1 (stereo unspecified),-,-,53.0,-,-,-
CN1C[C@@H]2[C@@H]3C(=O)N(C)C(=O)[C@@H]3[C@](C)(C1=O)N2C(=O)c1ccc(C(C)(C)C)cc1,-,-,-,-,-,.
CC(C)[N+]1=C2C=CC=CC=C2SC12C([N+](=O)[O-])=CC(=[N+]([O-])[O-])C=C2[N+](=O)[O-] (stereo unspecified),-,-,37,-,-,-
NS(=O)(=O)c1ccc(CCNC2CC(=O)N(CCc3ccccc3)C2=O)cc1 (stereo unspecified),-,-,34,-,-,-
Cc1c(C(=O)OCC(=O)N(C)c2ccccc2)oc2ccccc12,-,-,-,-,-,.
COc1ccc(C(c2nnnn2-c2ccc(OC)cc2)N2CCN(C/C=C/c3ccccc3)CC2)cc1 (stereo unspecified),-,.,-,-,-,.
O=C(CN1C(=O)C2C3C=CC(C3)C2C1=O)OCC(=O)c1ccc([N+](=O)[O-])cc1 (stereo unspecified),-,-,50,-,-,42
COCc1[nH]c(=S)c(C#N)cc1C(=O)OC,-,-,35.0,-,-,-
CC(=O)Nc1ccc(C(CCCc2ccccc2)C2=CCCCC2)cc1 (stereo unspecified),-,.,-,.,-,.
COc1ccccc1NS(=O)(=O)c1cc(NC(=O)C(C)(C)C)ccc1N1CCOCC1,-,-,-,-,-,.
COC(=O)c1ccccc1NC(=O)CSc1nnnn1CC(=O)O,-,-,-,-,-,.
SMILES,mABHD4 FP,HTRA1 inhibitor,PRMT1 inh,TCR-CD3 inh,SIAE inh,PRMT1 inh conf
Cc1ccc(C(=O)Nn2c(C)nc3ccccc3c2=O)cc1C,-,-,-,-,-,.
CC(=O)Nc1ccc(Sc2ccc([N+](=O)[O-])o2)cc1,-,-,34,-,-,36
C=CCOc1ccc(C(=O)/C=C2/C(=O)Nc3ccccc32)cc1,-,-,-,-,-,.
O=C(CSC1=NCCN1)C1COc2ccccc2O1 (stereo unspecified),-,-,34,-,-,42
O=C(Nn1c(O)c(C=C2N=c3ccccc3=N2)sc1=S)c1ccccc1Cl,-,-,36.8,-,-,-
Cc1cc(C)cc(N2C(=O)CC(Sc3ccccc3C(=O)O)C2=O)c1 (stereo unspecified),-,-,49,-,-,-
C[C@H](O)[C@@H]1CN2CCc3c([nH]c4c(-c5ccc6c(c5)OCO6)cccc34)[C@@H]2C[C@@H]1N(C)C(=S)NCCc1ccccc1,-,.,-,.,-,.
CC(=O)OCC1=C(C(=O)O)N2C(=O)C(NC(=O)c3ccc(COc4c(C)cccc4Cl)o3)C2SC1 (stereo unspecified),-,-,47,-,-,-
CC(=O)Nc1cccc(C(=O)/C=C/c2ccc(/C=C/C(=O)c3cccc(NC(C)=O)c3)cc2)c1,-,.,-,-,-,.
COc1ccccc1N1C(=O)c2cccc3c(N(C)CCO)ccc(c23)C1=O,-,-,66.4,-,-,46.7
COC(=O)/C(C#N)=C/c1c(N2CCN(c3cccc(Cl)c3)CC2)nc2c(C)cccn2c1=O,-,-,-,-,-,.
Cc1cccc(N2C(=O)CC(Sc3ccccc3C(=O)O)C2=O)c1 (stereo unspecified),-,-,60,-,-,22
O=C(Cn1sc2ccccc2c1=O)Nc1ccc(Br)cc1,-,-,93,-,-,81
CCOC(=O)CC(=O)CSc1nccc(-c2cccnc2)n1,-,-,38,-,-,-
CC(C)NC(=S)NNc1nc2ccccc2s1,-,-,59.8,-,-,56.9
Cc1ccc(S(=O)(=O)N2C[C@H]3C(=O)C[C@@H](c4ccccc4)N(S(=O)(=O)c4ccc(Br)cc4)[C@H]3C[C@H]2c2ccccc2)cc1,-,.,-,-,-,.
CC1CCN(Cc2nnnn2CCCC(=O)N(C)C(C)c2ccccn2)CC1 (stereo unspecified),-,-,-,-,-,.
O=C(CCCCCn1c(SCc2ccncc2)nc2ccccc2c1=O)NCc1ccco1,-,-,46,-,-,-
O=C(Cn1sc2ccccc2c1=O)Nc1ccc(Cl)cc1,-,-,90,-,-,90
COc1ccc(N2CCN(C(=O)c3cc(S(=O)(=O)N4CCCCCC4)ccc3OC)CC2)cc1,-,-,-,-,-,.
O=C(O)C(Cc1ccccc1)N1C(=O)CCC1=O (stereo unspecified),-,-,-,-,-,.
CC(=O)Oc1ccc2c(=O)c(-c3ccccc3)coc2c1,-,-,-,-,-,.
Cc1cc(C)n2c(Nc3ccc4c(c3)OCCO4)c(-c3ccccn3)nc2n1,-,.,-,-,-,.
O=C(OCC(=O)c1ccco1)c1ccc2ncsc2c1,-,-,46.3,-,-,-
C=CCSC1=N/C(=C\c2ccc3c(c2)OCO3)C(=O)S1,-,-,-,-,-,.

# Compound activity: PubChem, The Scripps Research Institute Molecular Screening Center
